Activity and log10cfu data for 7 molecules are collected here from ChEMBL document CHEMBL2176968, “Identification of less lipophilic riminophenazine derivatives for the treatment of drug-resistant tuberculosis” (J Med Chem, 2012).

One data set concerns Mus musculus. Briefly: Toxicity in BALB/c mouse infected with multi-drug resistant Mycobacterium tuberculosis isolate 040 assessed as skin discoloration at 20 mg/kg, po qd administered 5 days per week during acute phase of infection measured after 20 days. Format: organism-based. The arrangement: dose 20 mg/kg, route oral. The following applies: in vivo, 480 h. The procedure, abridged:
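Mice were infected by aerosol and then dosed by gavage at 20 mg/kg in 0.5% CMC, 5 days per week, from day 10 to day 30. During treatment, discoloration of ears, internal organs and fat tissue was scored visually and ranked by color intensity.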

Data set [1] has as its system Mycobacterium tuberculosis. Briefly: Antitubercular activity against multi-drug resistant Mycobacterium tuberculosis isolate 040 infected in BALB/c mouse assessed as reduction in lung bacterial load at 20 mg/kg, po qd administered 5 days per week during acute phase of infection measured after 20 days relative to untreated control. Format: functional. The procedure, abridged:
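Infection was by aerosol, depositing 50-100 bacilli per lung. Dosing began on day 10 and ran to day 30, 5 days per week, with compound in 0.5% CMC by gavage. Groups had 5-6 treated mice and 7-10 CMC-treated controls. The day after the last dose, lung homogenates were plated on supplemented 7H11 agar in duplicate for 2-3 weeks at 37°C. Results are log10 CFU per lung; means were compared by Student's t test.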

As for `COC1CCC(/N=c2\cc3n(-c4ccc(Cl)cc4)c4ccccc4nc-3cc2Nc2ccc(C)nc2)CC1` (centres undefined), in the data set on Mus musculus, the Activity entry is recorded as “Non-toxic”. For the same molecule, the log10cfu in data set [1] stood at 3.25.

As to `COc1ncccc1Nc1cc2nc3ccccc3n(-c3ccc(OC(F)(F)F)cc3)c-2c/c1=N\C1CCC(OC)CC1` (centres undefined), the Activity entry in the data set on Mus musculus was “Non-toxic”. In addition, in data set [1], the log10cfu turned out to be 4.67.

`COc1ncccc1Nc1cc2nc3ccccc3n(-c3ccc(F)cc3)c-2c/c1=N\C(C)C`: in the data set on Mus musculus, the Activity result was “Toxic”. The log10cfu in data set [1] is 3.91.

Consider `COc1ncccc1Nc1cc2nc3ccccc3n(-c3ccc(F)cc3)c-2c/c1=N\C1CCC(OC)CC1` (centres undefined), for which the Activity entry with Mus musculus was “Toxic”. Moreover, in data set [1], the log10cfu is listed as 4.35.

For the molecule `COc1ncccc1Nc1cc2nc3ccccc3n(-c3ccc(Cl)cc3)c-2c/c1=N\C1CCOCC1`, the Activity result in the data set on Mus musculus is reported as “Non-toxic”. Moreover, the log10cfu in data set [1] is given as 4.81.

Consider `COc1ncccc1Nc1cc2nc3ccccc3n(-c3ccc(Cl)cc3)c-2c/c1=N\C1CCC(OC)CC1` (centres undefined), for which the Activity result in the data set on Mus musculus is reported as “Non-toxic”. For the same molecule, the log10cfu in data set [1] is given as 4.04.

Turning to `CC(C)/N=c1\cc2n(-c3ccc(Cl)cc3)c3ccccc3nc-2cc1Nc1ccc(Cl)cc1` [CLOFAZIMINE], the Activity entry in the data set with Mus musculus is listed as “Toxic”. The log10cfu in data set [1] came to 3.54.
